# According to ChEMBL document CHEMBL4513216, “Probing the Open Global Health Chemical Diversity Library for Multistage-Active Starting Points for Next-Generation Antimalarials” (ACS Infect Dis, 2020):
# Experiment: Toxicity liver stage against HepG2, at 10uM
# Type: cell-based
# Parameters: test concentration 10 uM, cell line HepG2-A16-CD81EGFP
# Conditions: human, HepG2-A16-CD81EGFP cells; read-out: INHIBITION
# Procedure, shortened: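 Uninfected HepG2-A16-CD81EGFP cells, 3 × 10^3 per well, 1536-well, plated on prespotted compound at 10 μM final, parasite-free screening media added to match infected plates; puromycin 10 μM positive, DMSO 0.5% negative; run in parallel with 48 h PbLuc assay at 37 °C, 5% CO2; viability by CellTiter-Glo luminescence, normalized to controls.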
compound,measurement,value
CC(=O)N1CCC(N[C@@H]2CO[C@H](CNC(=O)C3CCCC3)[C@H]2O)CC1,cytotoxicity at 10 µM,-2.17%
O=C1CO[C@H]2CN(C3CCOCC3)C[C@H]2N1Cc1ccccn1,cytotoxicity at 10 µM,0.566%
O=C1CN(C(=O)c2ccc(F)cc2)CC(O)CN1Cc1cccs1 (centres undefined),cytotoxicity at 10 µM,-67.7%
COC1CCN(C(=O)C2CCCC2)CC(=O)N(C)c2ccccc21 (centres undefined),cytotoxicity at 10 µM,-8.88%
O=c1cc2c(nn1CN1CCC(c3ccccc3)CC1)CCC2,cytotoxicity at 10 µM,-8.49%
COc1cc(CN2CCC(COCc3ccccc3)CC2)cc(OC)c1,cytotoxicity at 10 µM,-3.38%
CN(c1ccccc1C(=O)O)S(=O)(=O)c1cccc2cccnc12,cytotoxicity at 10 µM,-0.996%
Cc1nn(C)c2c(NCc3ccccn3)nc(C(C)C)nc12,cytotoxicity at 10 µM,-3.23%
CO[C@@H]1CC[C@@H](NS(=O)(=O)c2cn(C)nc2C)[C@H]1O,cytotoxicity at 10 µM,-3.11%
CCCC(=O)Nc1cccc([C@H]2C[C@@H](NC(C)=O)CCO2)c1,cytotoxicity at 10 µM,5.09%
CC(=O)N1CCN([C@@H]2CC[C@@H](NC(=O)c3cc(C)cs3)[C@H]2O)CC1,cytotoxicity at 10 µM,6.02%
Cn1cc(C(=O)N2CCCC(c3cnccn3)C2)cn1 (centres undefined),cytotoxicity at 10 µM,-10.5%
O=S(=O)(c1ccc(F)cc1)N1CCCC1c1cc[nH]n1 (centres undefined),cytotoxicity at 10 µM,-5.94%
COCCC(=O)N1CCCC1c1nccnc1Nc1ncccn1 (centres undefined),cytotoxicity at 10 µM,-14.8%
O=C(NCC(O)c1ccsc1)c1sccc1OC(F)F (centres undefined),cytotoxicity at 10 µM,-16%
CC(C)c1nnc2n1CCN(Cc1cc(Cl)c3c(c1)OCO3)C2,cytotoxicity at 10 µM,0.0723%
Cn1nc2c(c1NC(=O)c1cccs1)CCC2,cytotoxicity at 10 µM,6.16%
Cc1cc(F)c2c(c1)CCCN2S(=O)(=O)c1ncn(C)c1Cl,cytotoxicity at 10 µM,1.99%
Cc1nc(CN2CCOC(c3ccc(Cl)cc3)C2)oc1C (centres undefined),cytotoxicity at 10 µM,-10.1%
NC(=O)c1cnn2c1NCC(CNC1(c3ccccc3)CCC1)C2 (centres undefined),cytotoxicity at 10 µM,-8.84%
CSc1ccc(NC(=O)Cn2cc(NC(C)=O)cn2)cc1,cytotoxicity at 10 µM,0.753%
O=S(=O)(CC1CCCCO1)Nc1cnn(Cc2ccccc2)c1 (centres undefined),cytotoxicity at 10 µM,4.34%
CN(C)S(=O)(=O)CCCN1CCc2c(ncn2C2CC2)C1,cytotoxicity at 10 µM,-10.5%
Cc1cc(CN(Cc2ccccc2)C2CC2)on1,cytotoxicity at 10 µM,0.174%
COCC(=O)Nc1cc(S(=O)(=O)C(F)(F)F)ccc1OC,cytotoxicity at 10 µM,17.3%
Cn1cc(C#N)cc1C(=O)Nc1ccc(CN2CCOCC2)cn1,cytotoxicity at 10 µM,-6.68%
CC(C)(CNC(=O)C1CCCCN1S(C)(=O)=O)N1CCOCC1 (centres undefined),cytotoxicity at 10 µM,-7.15%
Cc1cc(S(=O)(=O)N2CCCc3cc(F)c(F)cc32)sc1C(=O)O,cytotoxicity at 10 µM,-11.9%
CC(C)NC(=O)CS(=O)(=O)Cc1coc(-c2ccc(F)cc2)n1,cytotoxicity at 10 µM,-6.6%
CCc1nc(CN2CCCC(N(C)CCn3cccn3)C2)no1 (centres undefined),cytotoxicity at 10 µM,-11.5%
CC(CN1CCCC1=O)NC(=O)c1ccc(C(F)(F)F)[nH]c1=O (centres undefined),cytotoxicity at 10 µM,-4.48%
COC(C)(C)CNC(=O)N1CCC(n2ccc(C(F)(F)F)n2)CC1,cytotoxicity at 10 µM,-2.41%
CC(C)COCCCNC(=O)c1cccnc1N1CCOCC1,cytotoxicity at 10 µM,-5.12%
CC(C)(C)c1csc(C2CCCCN2C(=O)CCn2cncn2)n1 (centres undefined),cytotoxicity at 10 µM,-4.34%
C[S+]([O-])c1ccc(NC(=O)Cc2cccnc2)cc1F (centres undefined),cytotoxicity at 10 µM,-4.26%
O=C(c1nc(=O)[nH][nH]1)N1CCCN(CC2CCCCC2)CC1,cytotoxicity at 10 µM,-12.9%
Cc1nc(C2CCCN2C(=O)CN(C)Cc2ccccc2)no1 (centres undefined),cytotoxicity at 10 µM,-0.803%
Cc1cnn(C2CN(CC(=O)N(C)Cc3ccc(C)o3)C2)c1,cytotoxicity at 10 µM,-15.9%
Fc1cccc(Cl)c1CN1CCn2c(nnc2C2CC2)C1,cytotoxicity at 10 µM,8.7%
CC(=O)N(Cc1noc(C)n1)C1CCN(CC2(O)CCCCC2)C1 (centres undefined),cytotoxicity at 10 µM,5.69%
CN(CC(C)(C)C)S(=O)(=O)c1ccc(C(F)(F)F)nc1,cytotoxicity at 10 µM,3.24%
Cc1cc2n(n1)CC(CNCc1cnn(C)c1)CN2 (centres undefined),cytotoxicity at 10 µM,5.25%
CCOCC1CN(S(=O)(=O)c2ccccc2)Cc2nccn2C1 (centres undefined),cytotoxicity at 10 µM,-112%
CC(=O)NCC(=O)N1CCN(C)c2ncccc2C1,cytotoxicity at 10 µM,-113%
c1cc(-c2n[nH]cc2-c2ccnc(N3CCCC3)n2)ccn1,cytotoxicity at 10 µM,-0.779%
COC(=O)c1ccc2ccn(CC3CCCN(C)C3)c(=O)c2c1 (centres undefined),cytotoxicity at 10 µM,-16.1%
CC(C)CN1C(=O)CC[C@H]2CN(C(=O)Cn3ccc(=O)cc3)CC[C@H]21,cytotoxicity at 10 µM,0.582%
CCC[C@H]1CN(c2cncc(C(=O)N(C)C)n2)C[C@@H]1N(C)C,cytotoxicity at 10 µM,-7.83%
CCN1CCN(C(=O)c2cc(C(F)(F)F)n[nH]2)[C@H]2CS(=O)(=O)C[C@H]21,cytotoxicity at 10 µM,-3.77%
Cc1cc2nc(C(C)C)cc(NCCc3ccncc3)n2n1,cytotoxicity at 10 µM,-1.18%
CC(c1ccon1)N(C)C(=O)C1CCN(C(=O)C2CC2)CC1 (centres undefined),cytotoxicity at 10 µM,-2.71%
CC(C)N1CCC(CC(=O)NC(C(=O)O)c2ccc(F)cc2)CC1 (centres undefined),cytotoxicity at 10 µM,0.0453%
COc1cccc(-c2n[nH]cc2-c2nc(CN3CCCC3)no2)c1,cytotoxicity at 10 µM,-23.2%
COc1cc(C2CC(=O)Nc3c2nc2n3CCCC2)cc2c1OCO2 (centres undefined),cytotoxicity at 10 µM,-6.67%
COC1CCN(C(=O)Cn2ncc(N3CCCCC3)cc2=O)C1 (centres undefined),cytotoxicity at 10 µM,-2.69%
CCN1CCC(N2CCN(c3cc(-c4nc(C)no4)ccn3)CC2)CC1,cytotoxicity at 10 µM,-3.79%
CCC(NC1CCN(S(C)(=O)=O)CC1)c1cccs1 (centres undefined),cytotoxicity at 10 µM,0.125%
CN(C)CCO[C@H]1C[C@@H](O)C12CCN(c1cnccn1)CC2,cytotoxicity at 10 µM,3.79%
CN1CCC(N2CC[C@@H]3[C@@H](CCC(=O)N3CCC3=CCCCC3)C2)CC1,cytotoxicity at 10 µM,-6.53%
Cc1cc(-c2nc(-c3c(C)ncc4c3CCNC4)no2)nc(C)n1,cytotoxicity at 10 µM,4.43%
Cc1nnc(CCNC(=O)C(c2ccc(F)cc2)N(C)C)[nH]1 (centres undefined),cytotoxicity at 10 µM,-5.96%
NCC1CN(C(=O)Cn2ncc(N3CCCCC3)cc2=O)CCO1 (centres undefined),cytotoxicity at 10 µM,-8.27%
CCN(C)C(=O)c1ccc(N(C)Cc2cc(-c3cccnc3)no2)nc1,cytotoxicity at 10 µM,-7.21%
CCCc1nc(C)c(CN2CC3(CCOC3)CCC2=O)s1 (centres undefined),cytotoxicity at 10 µM,-10.5%
Cn1cc(C2=CCN(CCC(=O)NCc3ccc(Cl)cc3)CC2)cn1,cytotoxicity at 10 µM,-1.77%
CN(C)CCNC(=O)c1cc2n(n1)CCN(C(=O)c1ccco1)C2,cytotoxicity at 10 µM,2.52%
Cc1nc(CN)cc(NCc2ccccc2-n2cncn2)n1,cytotoxicity at 10 µM,1.88%
O=S1(=O)C[C@@H]2[C@H](C1)N(Cc1cc(F)cc(F)c1)CCN2CCO,cytotoxicity at 10 µM,-2.61%
CCc1oc(C(=O)N[C@@H]2c3ccccc3C[C@@H]2O)cc1CN1CCCC1,cytotoxicity at 10 µM,-5.65%
Cc1nc(CN2CCC(NS(C)(=O)=O)CC2)co1,cytotoxicity at 10 µM,-12.4%
CCC[C@@H]1CN(Cc2cnc(-c3cccs3)nc2)C[C@H]1C(=O)O,cytotoxicity at 10 µM,-22.9%
CC(C1CCN(Cc2ccc(OC(F)F)cc2)CC1)N1CCOCC1 (centres undefined),cytotoxicity at 10 µM,-2.38%
COc1cc(NC2CCS(=O)(=O)C2)ncn1 (centres undefined),cytotoxicity at 10 µM,7.53%
CSCCCN1CCn2nc(CNC(C)=O)cc2C1,cytotoxicity at 10 µM,-13.6%
N#Cc1c(SCCN2CCOCC2)sc2c(O)cc(O)nc12,cytotoxicity at 10 µM,-7.5%
CCn1cc(-c2cc(C(F)F)n3nc(CCC(=O)O)nc3n2)cn1,cytotoxicity at 10 µM,-2.78%
Cc1cncc(C2CCCN(C(=O)c3ccc(C)[nH]c3=O)C2)n1 (centres undefined),cytotoxicity at 10 µM,5.37%
OCCn1cc(CN2CCN(CCOc3cccc(F)c3)CC2)cn1,cytotoxicity at 10 µM,-10.9%
Cc1nnc2n1CCN(Cc1ccc3c(c1)OCCO3)C2,cytotoxicity at 10 µM,-8.95%
Cc1nc(C(=O)N2CCCC(c3cc(C(F)(F)F)[nH]n3)C2)c[nH]1 (centres undefined),cytotoxicity at 10 µM,-0.945%
Cc1ccc(C(=O)NS(=O)(=O)c2ccccc2F)c(=O)[nH]1,cytotoxicity at 10 µM,-5.53%
CC(C)c1nnc(CN2CCCC(c3cc(C(N)=O)[nH]n3)C2)o1 (centres undefined),cytotoxicity at 10 µM,-29.7%
CC(C)c1nc2c(n1C)CCN(Cc1cccc(C(N)=O)c1)C2,cytotoxicity at 10 µM,-7.39%
CC1CN(Cc2noc(C3CC3)n2)CCN1Cc1noc(C2CC2)n1 (centres undefined),cytotoxicity at 10 µM,-5.5%
Cc1cccc(OCCC(=O)N2CCN(CC(=O)NC3CC3)CC2)c1C,cytotoxicity at 10 µM,2.22%
CCOCc1cc(CNC2CCCc3c2cnn3CC)ccc1OC (centres undefined),cytotoxicity at 10 µM,-11.3%
CC(=O)c1ccc(OCC(=O)NS(=O)(=O)c2ccc(C)s2)cc1,cytotoxicity at 10 µM,-8.9%
OCCn1nccc1C1CCN(Cc2nc(C3CC3)no2)CC1,cytotoxicity at 10 µM,-11.7%
Cc1nccc(CNC(=O)N(CCCO)C2CCc3ccccc32)n1 (centres undefined),cytotoxicity at 10 µM,-27.3%
CCc1ncc2c(n1)CN(CC(=O)Nc1nncs1)CC2,cytotoxicity at 10 µM,1.74%
CCc1nc(C2CCCN2C(=O)c2ccc3c(c2)COC3)no1 (centres undefined),cytotoxicity at 10 µM,-14.4%
COc1ccc(Br)c(C(=O)NC(CC(=O)O)c2cccs2)c1 (centres undefined),cytotoxicity at 10 µM,-3.48%
Cc1nc(C)n(CC2CCCN2Cc2nc3ccccc3o2)n1 (centres undefined),cytotoxicity at 10 µM,-5.62%
Cc1ncsc1C(=O)NC1CCN(Cc2cccc3c2OCCO3)CC1,cytotoxicity at 10 µM,-4.68%
CCCN1CCN(CC(O)c2ccc(OC(F)(F)F)cc2)CC1 (centres undefined),cytotoxicity at 10 µM,-20.5%
Cc1ccc(CN(C)CC(=O)NC2(C)CCS(=O)(=O)C2)cc1 (centres undefined),cytotoxicity at 10 µM,5.05%
CC(C)c1nc2c(n1C)CCN(CC(=O)Nc1ccc(Cl)cn1)C2,cytotoxicity at 10 µM,0.241%
CC(CNC(=O)Nc1cn[nH]c1)N1CCc2ccccc2C1 (centres undefined),cytotoxicity at 10 µM,-0.289%
CCc1noc(C)c1C(=O)N(C)Cc1ncc(C)c(OC)c1C,cytotoxicity at 10 µM,-1.06%
CN1CCN(C(=O)CC2CCN(CCc3ccccn3)CC2)CC1,cytotoxicity at 10 µM,-2.89%
CCn1nc(C(=O)N2CCCC(n3cncn3)C2)ccc1=O (centres undefined),cytotoxicity at 10 µM,-3.3%
Cc1ccsc1CN(Cc1cccnc1)C1CC(C)(C)NC(C)(C)C1,cytotoxicity at 10 µM,-10.7%
COC[C@@]12CCO[C@@H]1CCN(Cc1sccc1C)C2,cytotoxicity at 10 µM,-109%
Cc1ccc2c(c1)CCC2NCc1c(C)nn(C)c1N1CCOCC1 (centres undefined),cytotoxicity at 10 µM,-8.03%
Cn1cc(C(=O)NCc2cncc3c2CCN(c2ccccn2)C3)cn1,cytotoxicity at 10 µM,-99.6%
Cc1cnc(N2CCC3(CCN(Cc4csc(C)n4)C3=O)C2)nc1 (centres undefined),cytotoxicity at 10 µM,-102%
CC(=O)N1CCCC2(C1)CN(c1nncs1)CCO2 (centres undefined),cytotoxicity at 10 µM,-102%
CCN(C(=O)c1ccc2nnc(C3CCN(CCOC)C3)n2c1)C(C)C (centres undefined),cytotoxicity at 10 µM,-114%
Cc1nc(C)c(CNCC2(COc3cccnc3)C[C@@H](O)[C@@H](O)C2)s1 (some centres undefined),cytotoxicity at 10 µM,-1.36%
